Laboratory results: paper PMC8682075 (Biochimie, 2020)
Entries after “also recorded” stand apart in the source; their conditions may differ.

Key:
[1] = system: Human intrinsic factor (IF); conditions: cited from earlier work
MMUT WT = biological target: T1, MMUT WT (Homo sapiens, UniProt P22033); test: Activity screen; assay type: biochemical; conditions: cobamide 1 μM, MMUT WT 0.01 μM, 30 minutes
T1 sequence (P22033 33-750): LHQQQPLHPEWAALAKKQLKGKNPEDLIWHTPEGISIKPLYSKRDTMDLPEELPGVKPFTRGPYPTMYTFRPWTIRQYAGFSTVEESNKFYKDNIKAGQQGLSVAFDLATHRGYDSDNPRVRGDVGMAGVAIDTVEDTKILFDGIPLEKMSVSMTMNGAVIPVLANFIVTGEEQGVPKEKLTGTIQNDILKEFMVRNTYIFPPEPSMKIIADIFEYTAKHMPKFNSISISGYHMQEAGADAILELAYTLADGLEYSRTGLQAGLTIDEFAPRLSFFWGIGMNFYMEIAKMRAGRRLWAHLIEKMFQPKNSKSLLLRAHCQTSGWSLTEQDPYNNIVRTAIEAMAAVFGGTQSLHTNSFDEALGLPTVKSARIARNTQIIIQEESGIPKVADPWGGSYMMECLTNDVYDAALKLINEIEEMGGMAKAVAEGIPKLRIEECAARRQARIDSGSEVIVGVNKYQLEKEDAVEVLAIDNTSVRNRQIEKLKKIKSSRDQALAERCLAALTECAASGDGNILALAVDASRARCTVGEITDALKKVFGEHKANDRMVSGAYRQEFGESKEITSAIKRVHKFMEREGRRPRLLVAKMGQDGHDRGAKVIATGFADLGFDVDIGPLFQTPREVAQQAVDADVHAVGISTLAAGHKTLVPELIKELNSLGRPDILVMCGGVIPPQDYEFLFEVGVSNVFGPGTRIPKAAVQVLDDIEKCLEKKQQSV
Summary of the method: (§1)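 At 30 °C, reaction was started with thiokinase, MgCl₂, ADP and methylmalonyl-CoA. Final levels were cofactor 1 μM and (R)-methylmalonyl-CoA 2 mM. Enzyme was WT 0.01 μM, G717V 1 μM, other variants 0.1 μM. After 30 min, an aliquot went into 2.5 mM DTNB; CoA was taken from A412 (ε 14,150 M⁻¹ cm⁻¹).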

[2] = system: MMUT variants G648D, V633G, G717V, P86L, Y100C, Y231N; test: Activity screen; assay type: biochemical, human; conditions: cobamide 1 μM, variants 0.1 μM (G717V 1 μM), 30 minutes
Summary of the method: as §1

[3] = biological target: T2, MMUT (methylmalonyl-CoA mutase) (Homo sapiens, UniProt P22033); test: Coupled thiokinase/DTNB spectrophotometric MMUT activity assay; assay type: biochemical; conditions: for MMUT activity with the cobamide (in words): coupled spectrophotometric assay; for KM, app relative to AdoCbl: higher than AdoCbl
T2 sequence (P22033 33-750): T1 sequence (P22033 33-750)
Summary of the method: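 In the coupled kinetic assay, succinyl-CoA was converted by thiokinase to CoA, which was detected spectrophotometrically with DTNB. C-terminally His-tagged MMUT was at 10 nM. Enzymatically made (R)-methylmalonyl-CoA was fixed at 4 mM. Adenosylated cofactor was varied per cofactor, from 0.031 μM at lowest to 12 μM at highest. K_M,app and k_cat come from ≥5 replicates over ≥2 independent experiments and two biological samples.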

[4] = biological target: T2, MMUT (methylmalonyl-CoA mutase); test: Cobamide equilibrium binding by quenching of intrinsic protein fluorescence; conditions: for binding to MMUT (in words): micromolar cobamide concentrations
Summary of the method: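 Fluorescence quenching used MMUT at 0.2 μM, from N-terminal His-tag (E. coli BL21(DE3)pLysS) and C-terminal His-tag preparations. Adenosylated cofactor was titrated at 0.19–2.5 μM or 0.23–2.5 μM, depending on cofactor class. Plate-reader excitation/emission was 282/340 nm. Kd came from a quadratic fit allowing for ligand depletion. Values were averaged over ≥5 technical replicates from ≥2 independent experiments.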

[5] = biological target: T2, MMUT (methylmalonyl-CoA mutase); test: Binding kinetics by stopped-flow fluorescence spectroscopy; conditions: MMUT 0.2 μM, cobamide 4.8 – 16.2 μM (to 24.3 μM for Ado[Phe]Cba)
Summary of the method: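 Stopped-flow fluorimetry used C-terminally His-tagged MMUT at 0.2 μM final after mixing. Adenosylated cofactor was added at 4.8, 7.2, 10.8 and 16.2 μM (24.3 μM for one cofactor). Excitation was 282 nm, with emission through a 320 nm long-pass filter. Traces, minus the buffer-addition control, were fitted to first-order exponential decay to give k_obs. k_on was the slope of k_obs versus concentration, from four technical replicates.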

cyanobenzimidazolylcobamide [CN[Bza]Cba]
IF affinity, lower than affinity for CNCbl [1]: no more than 2 fold

adenosyladeninylcobamide [Ado[Ade]Cba]
IF binding relative to AdoCbl [1]: six orders of magnitude more weakly

C/C1=C2/[N-][C@H]([C@H](CC(N)=O)[C@@]2(C)CCC(=O)NC[C@@H](C)OP(=O)([O-])O[C@H]2[C@@H](O)[C@@H](n3cnc4cccc(C)c43)O[C@@H]2CO)[C@]2(C)N=C(/C(C)=C3N=C(/C=C4N=C1[C@@H](CCC(N)=O)C\4(C)C)[C@@H](CCC(N)=O)[C@]\3(C)CC(N)=O)[C@@H](CCC(N)=O)[C@]2(C)CC(N)=O.[CH2-][C@H]1O[C@@H](n2cnc3c(N)ncnc32)[C@H](O)[C@@H]1O.[Co+3] [J, 7-methylbenzimidazolylcobamide]
activity of WT MMUT with the cobamide (in words) (MMUT WT): active | activity of MMUT variants with the cobamide (in words) [2]: partially or entirely lost the ability to use

C/C1=C2/[N-][C@H]([C@H](CC(N)=O)[C@@]2(C)CCC(=O)NC[C@@H](C)OP(=O)([O-])O[C@H]2[C@@H](O)[C@@H](n3cnc4cc(C)ccc43)O[C@@H]2CO)[C@]2(C)N=C(/C(C)=C3N=C(/C=C4N=C1[C@@H](CCC(N)=O)C\4(C)C)[C@@H](CCC(N)=O)[C@]\3(C)CC(N)=O)[C@@H](CCC(N)=O)[C@]2(C)CC(N)=O.[CH2-][C@H]1O[C@@H](n2cnc3c(N)ncnc32)[C@H](O)[C@@H]1O.[Co+3] [Ado[5-MeBza]Cba]
MMUT activity with the cobamide (in words) [3]: active | activity of WT MMUT with the cobamide (in words) (MMUT WT): active

adenosyl-5-fluorobenzimidazolylcobamide [compound P]
activity of WT MMUT with the cobamide (in words) (MMUT WT): active | activity of MMUT variants with the cobamide (in words) [2]: some variants also had appreciable activity

C/C1=C2/[N-][C@H]([C@H](CC(N)=O)[C@@]2(C)CCC(=O)NC[C@@H](C)OP(=O)([O-])O[C@H]2[C@@H](O)[C@@H](n3cnc4nc(C)nc(N)c43)O[C@@H]2CO)[C@]2(C)N=C(/C(C)=C3N=C(/C=C4N=C1[C@@H](CCC(N)=O)C\4(C)C)[C@@H](CCC(N)=O)[C@]\3(C)CC(N)=O)[C@@H](CCC(N)=O)[C@]2(C)CC(N)=O.[CH2-][C@H]1O[C@@H](n2cnc3c(N)ncnc32)[C@H](O)[C@@H]1O.[Co+3] [Ado[2-MeAde]Cba, adenosyl-2-methyladeninylcobamide]
IF binding relative to AdoCbl [1]: six orders of magnitude more weakly

6-azabenzimidazolylcobamide
activity of WT MMUT with the cobamide (in words) (MMUT WT): No activity

3-deazaadeninylcobamide
activity of WT MMUT with the cobamide (in words) (MMUT WT): No activity

C/C1=C2/[N-][C@H]([C@H](CC(N)=O)[C@@]2(C)CCC(=O)NC[C@@H](C)OP(=O)([O-])O[C@H]2[C@@H](O)[C@@H](n3cnc4cccc(N)c43)O[C@@H]2CO)[C@]2(C)N=C(/C(C)=C3N=C(/C=C4N=C1[C@@H](CCC(N)=O)C\4(C)C)[C@@H](CCC(N)=O)[C@]\3(C)CC(N)=O)[C@@H](CCC(N)=O)[C@]2(C)CC(N)=O.[CH2-][C@H]1O[C@@H](n2cnc3c(N)ncnc32)[C@H](O)[C@@H]1O.[Co+3] [K, 7-aminobenzimidazolylcobamide]
activity of WT MMUT with the cobamide (in words) (MMUT WT): active | activity of MMUT variants with the cobamide (in words) [2]: partially or entirely lost the ability to use

C/C1=C2/[N-][C@H]([C@H](CC(N)=O)[C@@]2(C)CCC(=O)NC[C@@H](C)OP(=O)([O-])O[C@H]2[C@@H](O)[C@@H](n3cnc4ccccc43)O[C@@H]2CO)[C@]2(C)N=C(/C(C)=C3N=C(/C=C4N=C1[C@@H](CCC(N)=O)C\4(C)C)[C@@H](CCC(N)=O)[C@]\3(C)CC(N)=O)[C@@H](CCC(N)=O)[C@]2(C)CC(N)=O.[CH2-][C@H]1O[C@@H](n2cnc3c(N)ncnc32)[C@H](O)[C@@H]1O.[Co+3] [Ado[Bza]Cba]
difference in Kd relative to AdoCbl [4]: ~ 25 fold | MMUT activity with the cobamide (in words) [3]: active | KM, app relative to AdoCbl [3]: 10 fold | activity of WT MMUT with the cobamide (in words) (MMUT WT): active

cyano-5-hydroxybenzimidazolylcobamide [CN[5-OHBza]Cba]
IF affinity, lower than affinity for CNCbl [1]: no more than 2 fold

purinylcobamide
activity of WT MMUT with the cobamide (in words) (MMUT WT): No activity

C/C1=C2/[N-][C@H]([C@H](CC(N)=O)[C@@]2(C)CCC(=O)NC[C@@H](C)O)[C@]2(C)N=C(/C(C)=C3N=C(/C=C4N=C1[C@@H](CCC(N)=O)C\4(C)C)[C@@H](CCC(N)=O)[C@]\3(C)CC(N)=O)[C@@H](CCC(N)=O)[C@]2(C)CC(N)=O.[Co+3] [cobinamide]
IF affinity (in words) [1]: low affinity

C/C1=C2/[N-][C@H]([C@H](CC(N)=O)[C@@]2(C)CCC(=O)NC[C@@H](C)O)[C@]2(C)N=C(/C(C)=C3N=C(/C=C4N=C1[C@@H](CCC(N)=O)C\4(C)C)[C@@H](CCC(N)=O)[C@]\3(C)CC(N)=O)[C@@H](CCC(N)=O)[C@]2(C)CC(N)=O.[CH2-][C@H]1O[C@@H](n2cnc3c(N)ncnc32)[C@H](O)[C@@H]1O.[Co] [Ado-cobinamide]
binding to MMUT (in words) [4]: lower affinity than AdoCbl

C/C1=C2/[N-][C@H]([C@H](CC(N)=O)[C@@]2(C)CCC(=O)NC[C@@H](C)OP(=O)([O-])O[C@H]2[C@@H](O)[C@@H](Oc3ccccc3)O[C@@H]2CO)[C@]2(C)N=C(/C(C)=C3N=C(/C=C4N=C1[C@@H](CCC(N)=O)C\4(C)C)[C@@H](CCC(N)=O)[C@]\3(C)CC(N)=O)[C@@H](CCC(N)=O)[C@]2(C)CC(N)=O.[CH2-][C@H]1O[C@@H](n2cnc3c(N)ncnc32)[C@H](O)[C@@H]1O.[Co+3] [Ado[Phe]Cba, adenosylphenolylcobamide]
MMUT activity with the cobamide (in words) [3]: active | KM, app relative to AdoCbl [3]: 100 fold | activity of WT MMUT with the cobamide (in words) (MMUT WT): active

C/C1=C2/[N-][C@H]([C@H](CC(N)=O)[C@@]2(C)CCC(=O)NC[C@@H](C)OP(=O)([O-])O[C@H]2[C@@H](O)[C@@H](Oc3ccc(C)cc3)O[C@@H]2CO)[C@]2(C)N=C(/C(C)=C3N=C(/C=C4N=C1[C@@H](CCC(N)=O)C\4(C)C)[C@@H](CCC(N)=O)[C@]\3(C)CC(N)=O)[C@@H](CCC(N)=O)[C@]2(C)CC(N)=O.[CH2-][C@H]1O[C@@H](n2cnc3c(N)ncnc32)[C@H](O)[C@@H]1O.[Co+3] [Ado[Cre]Cba]
binding to MMUT (in words) [4]: bound too strongly to measure a Kd value; also recorded: higher affinity for Ado[Cre]Cba than AdoCbl | kon relative to AdoCbl (in words) [5]: about six times higher | KM, app (in words) [3]: in the range of the benzimidazolyl cobamides | MMUT activity with the cobamide (in words) [3]: active | activity of WT MMUT with the cobamide (in words) (MMUT WT): active | activity of MMUT variants with the cobamide (in words) [2]: supported activity to a large extent in all of the variants

cyano-para-cresolylcobamide [CN[Cre]Cba]
IF affinity (in words) [1]: low affinity

6-methyladeninylcobamide
activity of WT MMUT with the cobamide (in words) (MMUT WT): No activity
